Data set [1] has as its target T1, Biotin--protein ligase (Homo sapiens, UniProt P50747).
T1 sequence (P50747 whole entry): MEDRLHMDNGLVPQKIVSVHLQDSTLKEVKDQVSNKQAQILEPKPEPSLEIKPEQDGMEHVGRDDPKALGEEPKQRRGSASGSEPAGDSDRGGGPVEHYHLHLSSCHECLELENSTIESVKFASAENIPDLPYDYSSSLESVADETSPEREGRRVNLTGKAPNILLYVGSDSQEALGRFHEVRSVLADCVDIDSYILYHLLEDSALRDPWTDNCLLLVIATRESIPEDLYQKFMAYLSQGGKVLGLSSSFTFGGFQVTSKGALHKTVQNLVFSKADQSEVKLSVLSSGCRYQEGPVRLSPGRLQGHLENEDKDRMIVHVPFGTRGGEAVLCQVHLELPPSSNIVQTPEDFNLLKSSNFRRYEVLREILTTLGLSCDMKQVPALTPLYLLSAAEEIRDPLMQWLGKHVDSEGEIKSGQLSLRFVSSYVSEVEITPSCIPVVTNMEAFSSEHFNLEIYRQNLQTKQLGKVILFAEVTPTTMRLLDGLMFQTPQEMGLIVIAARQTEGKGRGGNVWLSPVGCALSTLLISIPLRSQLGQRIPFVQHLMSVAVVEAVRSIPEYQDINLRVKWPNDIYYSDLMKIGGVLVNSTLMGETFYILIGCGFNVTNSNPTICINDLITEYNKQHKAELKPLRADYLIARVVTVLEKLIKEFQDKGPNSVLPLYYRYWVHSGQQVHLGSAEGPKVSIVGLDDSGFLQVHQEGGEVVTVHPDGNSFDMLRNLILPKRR
As to the kind of experiment: Displacement of [3H]-biotin from human BPL after 20 mins by scintillation counting. The method in brief:
(§1)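 Purified recombinant BPL was tested in an in vitro biotinylation assay that measured incorporation of radiolabeled biotin into protein. Ki is reported where inhibition was seen, as the mean (standard error) of three independent experiments.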

Data set [2] in a line: Selectivity ratio of Ki for human BPL to Ki for Staphylococcus aureus BPL. An outline of the steps: (§2)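 Selectivity is the ratio of Ki values from the radiolabeled-biotin incorporation assay with purified recombinant BPLs. Each Ki is the mean of three independent experiments.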
The nature of data set [3]: Displacement of [3H]-biotin from Escherichia coli BPL after 20 mins by scintillation counting. The method in brief:
as §1

A short description of data set [4]: Displacement of [3H]-biotin from Staphylococcus aureus BPL after 20 mins by scintillation counting. An outline of the steps: as §1
Data set [5] in a line: Selectivity ratio of Ki for Escherichia coli BPL to Ki for human BPL. The method in brief: as §2
The test system of data set [6] is HepG2. As to the kind of experiment: Cytotoxicity against human HepG2 cells assessed as change in metabolic activity at 64 ug/ml after 24 to 48 hrs by WST1 assay. In kind it is ADME, cell-based.
The nature of data set [7]: Selectivity ratio of Ki for Escherichia coli BPL to Ki for Staphylococcus aureus BPL. The method in brief:
as §2

A short description of data set [8]: Binding affinity to Staphylococcus aureus BPL by surface plasmon resonance. An outline of the steps:
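S. aureus BPL was immobilized on the SPR surface, with varying inhibitor concentrations in the running buffer. Ka and kd come from the sensorgrams. KD was calculated from steady-state affinity where on and off rates were too fast for kinetic evaluation.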

Data set [9] relates to Staphylococcus aureus. The data set is described as follows: Antibacterial activity against methicillin-susceptible Staphylococcus aureus after 16 to 24 hrs by broth microdilution method. It is filed as functional.
Data set [10] concerns Staphylococcus. As to the kind of experiment: Antibacterial activity against coagulase-negative Staphylococcus after 16 to 24 hrs by broth microdilution method. It is filed as functional.
Data set [11] relates to Staphylococcus aureus. As to the kind of experiment: Antibacterial activity against methicillin-resistant Staphylococcus aureus after 16 to 24 hrs by broth microdilution method. It is filed as functional.

Converted amounts (≈) assume the structure as drawn.

As for `C#CCCCCC[C@@H]1SC[C@@H]2NC(=O)N[C@@H]21`, the Ki was found to be 3.5 µM in data set [1], 7.33 µM in [3] and 0.3 µM in data set [4]. The Ratio Ki in data set [2] was 11.7; in [5], 2.1; in [7] it was 24.4. Further, the Activity entry in data set [6] is reported as “Non-toxic”.

Take `O=C1N[C@H]2[C@H](CS[C@H]2CCCCCO)N1`: the Ki was 3.85 µM in data set [1], 3.96 µM in [3] and 3.37 µM in data set [4]. In addition, the Ratio Ki in [2] was found to be 1.1; in data set [5] it was 1; in data set [7], 1.2. The compound also gave a Kd in data set [8] of 2.5 µM.

Consider `CCCCC[C@@H]1SC[C@@H]2NC(=O)N[C@@H]21`, for which the Ki in data set [1] is 0.14 µM; in [3], 1.1 µM; in data set [4], 0.05 µM. Also, the results for the Ratio Ki in data set [2], in [5] and in [7] were 2.8, 7.9 and 22, respectively. Also, the Kd in [8] was 0.06 µM. The figures for the MIC50 in data set [9], in data set [10] and in data set [11] were 8 µg/mL (≈ 37.3 µM), 2 µg/mL (≈ 9.33 µM) and 8 µg/mL (≈ 37.3 µM), respectively. The MIC90 in [9] came to 16 µg/mL (≈ 74.6 µM); in data set [10], 8 µg/mL (≈ 37.3 µM); in data set [11], 16 µg/mL (≈ 74.6 µM). The Activity entry in data set [6] was “Non-toxic”.

As to `O=C1N[C@H]2[C@H](CS[C@H]2CCCCCCO)N1`, the Ki in data set [1], in [3] and in data set [4] was over 20 µM throughout. In addition, the Activity result in data set [6] is reported as “Non-toxic”.

`NCCCCC[C@@H]1SC[C@@H]2NC(=O)N[C@@H]21`: the Ki in [1], in data set [3] and in [4] was over 20 µM each time.

On to `C#CCCCCCC[C@@H]1SC[C@@H]2NC(=O)N[C@@H]21`, for which the inhibitory constant (Ki) amounted to 12 µM in data set [1], 20 µM in [3] and 2.4 µM in data set [4]. The Ratio Ki amounted to 5 in [2], 1.7 in [5] and 8.3 in data set [7]. Further, the Activity result in [6] is listed as “Non-toxic”.

With `CCCCCC[C@@H]1SC[C@@H]2NC(=O)N[C@@H]21`, the Ki in [1] turned out to be 6.43 µM; in data set [3], 7.3 µM; in [4] it was 0.52 µM. Also, the figures for the Ratio Ki in data set [2], in [5] and in data set [7] were 12.4, 1.1 and 14, respectively. The Activity entry in data set [6] is given as “Non-toxic”.

Turning to `C#CCCCC[C@@H]1SC[C@@H]2NC(=O)N[C@@H]21`, the Ki in data set [1] came out at 0.2 µM; in [3] it was 0.9 µM; in data set [4], 0.08 µM. The Ratio Ki in [2] came to 2.5; in [5], 4.5; in data set [7], 11.3. In data set [8], this compound yielded a Kd of 0.08 µM. Also, the MIC50 in data set [9] amounted to 8 µg/mL (≈ 35.7 µM); in data set [10], 4 µg/mL (≈ 17.8 µM); in [11], 8 µg/mL (≈ 35.7 µM). For the same compound, the MIC90 in data set [9] came out at 16 µg/mL (≈ 71.3 µM); in data set [10], 8 µg/mL (≈ 35.7 µM); in data set [11], 16 µg/mL (≈ 71.3 µM). Besides, the Activity entry in [6] is reported as “Non-toxic”.

For `NCCCC[C@@H]1SC[C@@H]2NC(=O)N[C@@H]21`, the Ki in [1], in data set [3] and in data set [4] was over 20 µM each time.

The values are drawn from ChEMBL document CHEMBL2062372, “Biotin analogues with antibacterial activity are potent inhibitors of biotin protein ligase” (ACS Med Chem Lett, 2012).
